From ChEMBL document CHEMBL5104186, “Structure-Activity Relationship and Neuroprotective Activity of 1,5-Dihydro-2H-naphtho[1,2-b][1,4]diazepine-2,4(3H)-diones as P2X4 Receptor Antagonists” (J Med Chem, 2022)
The source made the active and inactive calls. The rule behind the calls is not given here.

Legend:
[1] = target: T1, P2X purinoceptor 3 (Homo sapiens) (UniProt P56373); experiment: Antagonist activity at human P2X3R transfected in CHO-K1 cells at 30 uM preincubated for 30 mins followed by alpha,beta-meATP addition by fluorescence based assay relative to control; format: cell-based; set-up: scale not given: the % may be the effect or the level left
T1 sequence (whole entry): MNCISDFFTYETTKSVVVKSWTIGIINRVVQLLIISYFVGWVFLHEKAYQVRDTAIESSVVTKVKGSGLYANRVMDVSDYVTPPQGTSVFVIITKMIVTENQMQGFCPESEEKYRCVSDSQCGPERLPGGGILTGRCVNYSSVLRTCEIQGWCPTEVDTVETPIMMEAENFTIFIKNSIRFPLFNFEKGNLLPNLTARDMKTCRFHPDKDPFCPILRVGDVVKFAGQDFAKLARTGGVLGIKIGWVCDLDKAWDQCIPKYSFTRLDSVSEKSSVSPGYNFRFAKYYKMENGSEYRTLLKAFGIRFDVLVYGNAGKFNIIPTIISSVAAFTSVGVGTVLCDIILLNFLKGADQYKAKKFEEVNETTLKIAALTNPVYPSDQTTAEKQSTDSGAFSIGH

[2] = target: P2X2/P2X3 heterotrimeric receptor (Homo sapiens) (UniProt Q9UBL9+P56373); experiment: Antagonist activity at human P2X2/3R transfected in CHO-K1 cells at 30 uM preincubated for 30 mins followed by alpha,beta-meATP addition by fluorescence based assay relative to control; format: cell-based; set-up: scale not given: the % may be the effect or the level left
[3] = target: T2, P2X purinoceptor 1 (Homo sapiens) (UniProt P51575); experiment: Antagonist activity at human P2X1R transfected in CHO-K1 cells at 30 uM preincubated for 30 mins followed by alpha,beta-meATP addition by […] based assay relative to control; format: cell-based; set-up: scale not given: the % may be the effect or the level left
T2 sequence (whole entry): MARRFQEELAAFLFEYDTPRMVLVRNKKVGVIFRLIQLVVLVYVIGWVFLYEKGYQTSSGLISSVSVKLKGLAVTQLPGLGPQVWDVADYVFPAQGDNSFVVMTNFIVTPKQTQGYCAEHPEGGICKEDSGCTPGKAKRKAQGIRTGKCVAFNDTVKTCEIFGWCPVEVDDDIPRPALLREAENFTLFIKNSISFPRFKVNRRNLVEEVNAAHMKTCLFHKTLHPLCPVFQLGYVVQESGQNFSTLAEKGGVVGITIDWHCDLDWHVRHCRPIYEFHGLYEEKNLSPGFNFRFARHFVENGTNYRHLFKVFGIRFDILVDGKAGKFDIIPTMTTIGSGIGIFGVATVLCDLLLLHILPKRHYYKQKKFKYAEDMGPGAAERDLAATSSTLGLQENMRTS

[4] = target: T3, P2X purinoceptor 4 (Homo sapiens) (UniProt Q99571); experiment: Antagonist activity at human P2X4R transfected in HEK293 cells at 30 uM preincubated for 30 mins followed by CTP addition by fluorescence based assay relative to control; format: cell-based; set-up: scale not given: the % may be the effect or the level left
T3 sequence (whole entry): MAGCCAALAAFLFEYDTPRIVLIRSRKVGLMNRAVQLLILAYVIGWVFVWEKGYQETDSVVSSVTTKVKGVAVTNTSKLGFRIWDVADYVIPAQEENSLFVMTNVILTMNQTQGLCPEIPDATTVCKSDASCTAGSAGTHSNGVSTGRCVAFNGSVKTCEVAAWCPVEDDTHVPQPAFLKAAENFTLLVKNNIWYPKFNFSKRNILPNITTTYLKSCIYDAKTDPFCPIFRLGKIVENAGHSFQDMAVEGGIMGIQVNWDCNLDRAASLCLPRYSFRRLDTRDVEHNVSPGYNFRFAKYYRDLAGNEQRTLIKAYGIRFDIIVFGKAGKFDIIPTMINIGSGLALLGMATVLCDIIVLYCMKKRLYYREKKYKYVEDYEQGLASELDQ

P2X purinoceptor 4 [5] = target: T4, P2X purinoceptor 4 (Homo sapiens, UniProt Q99571); experiment: Antagonist activity at human P2X4R transfected in HEK293 cells preincubated for 30 mins followed by CTP addition by fluorescence based assay; format: cell-based
T4 sequence (Q99571 whole entry): T3 sequence (whole entry)

MDM [6] = experiment: Inhibition of ATP-induced calcium influx in human monocytes derived macrophages assessed as decrease in calcium altitude at 0.6 uM preincubated for 15 mins followed by ATP addition and measured upto 4 mins by laser scanning confocal microscopic analysis; format: functional, cell-based; settings: time <= 19.0 min
How it was run: (§1)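 Monocytes matured into macrophages with GM-CSF (5 ng/mL) for 5–7 days, then seeded 10^4 cells/dish for ≥24 h. Calbryte 590 AM loaded for 60 min in HBSS/HEPES. Cells pretreated 15 min with 0–3 μM compound, then 50 μM ATP added; confocal images taken every 6 s for up to 4 min. Read-out is peak cytosolic Ca2+ amplitude (F/F0). Mean ± SEM; ANOVA with Tukey.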

[7] = target: T5, 5-hydroxytryptamine receptor 2C (Homo sapiens, UniProt P28335); experiment: Binding affinity to human 5HT2C serotonin receptor
T5 sequence (P28335 whole entry): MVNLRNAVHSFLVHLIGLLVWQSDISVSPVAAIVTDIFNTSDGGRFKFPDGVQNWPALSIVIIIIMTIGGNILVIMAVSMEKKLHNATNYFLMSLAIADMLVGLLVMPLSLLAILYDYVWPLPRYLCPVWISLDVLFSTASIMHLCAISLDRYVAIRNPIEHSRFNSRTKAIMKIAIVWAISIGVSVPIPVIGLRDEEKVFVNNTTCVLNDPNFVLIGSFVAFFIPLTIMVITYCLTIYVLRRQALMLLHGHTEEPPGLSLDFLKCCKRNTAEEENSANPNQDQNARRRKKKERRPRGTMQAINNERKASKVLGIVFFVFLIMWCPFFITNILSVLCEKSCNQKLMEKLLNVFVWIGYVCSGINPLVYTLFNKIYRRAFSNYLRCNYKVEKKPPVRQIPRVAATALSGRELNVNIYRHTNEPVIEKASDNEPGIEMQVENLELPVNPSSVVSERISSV
How it was run: (§2)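 Off-target radioligand binding was run by the NIMH Psychoactive Drug Screening Program across 45 receptors, channels and transporters. Ki in nM, given as mean ± SEM.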

MDM [8] = experiment: Inhibition of ATP-induced calcium influx in human monocytes derived macrophages preincubated for 15 mins followed by ATP addition and measured upto 4 mins by laser scanning confocal microscopic analysis; format: functional, cell-based; settings: dose 0.6-3 µM, time <= 19.0 min, DDE = dose-dependent effect; how it was run: as §1
Mus musculus [9] = experiment: Neuroprotective activity in Wild type C57B/6 mouse model of middle cerebral artery occlusion assessed as reduction in infract damage at […] administered for 3 days by TTC staining based assay; format: functional, organism-based; settings: time 3.0 day
Mus musculus [10] = experiment: Neuroprotective activity in Wild type C57B/6 mouse model of middle cerebral artery occlusion assessed as reduction in hemispheric infract size at 0.5 to 3 mg/kg/day administered for 3 days; format: functional, organism-based; settings: dose 0.5-3 mg/kg/day, time 3.0 day
How it was run: (§3)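 C57B/6 mice (8–12-week-old males; 12–13-month-old mice in one study) underwent MCAO (filament, laser Doppler confirmation, 37 °C). At reperfusion a subcutaneous Alzet pump was implanted, giving 0.5–3.0 or 5.0 mg/kg/day for 3 days; vehicle was PBS. At day 3, TTC-stained coronal sections were scored blind, with edema-corrected (Swanson) infarct volume as % of contralateral. Mean ± S.D.; n = 5–6.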

D(3) dopamine receptor = D(3) dopamine receptor (Homo sapiens, UniProt P35462); experiment: Binding affinity to human D3 dopamine receptor; how it was run: as §2
D(3) dopamine receptor, sequence (P35462 whole entry): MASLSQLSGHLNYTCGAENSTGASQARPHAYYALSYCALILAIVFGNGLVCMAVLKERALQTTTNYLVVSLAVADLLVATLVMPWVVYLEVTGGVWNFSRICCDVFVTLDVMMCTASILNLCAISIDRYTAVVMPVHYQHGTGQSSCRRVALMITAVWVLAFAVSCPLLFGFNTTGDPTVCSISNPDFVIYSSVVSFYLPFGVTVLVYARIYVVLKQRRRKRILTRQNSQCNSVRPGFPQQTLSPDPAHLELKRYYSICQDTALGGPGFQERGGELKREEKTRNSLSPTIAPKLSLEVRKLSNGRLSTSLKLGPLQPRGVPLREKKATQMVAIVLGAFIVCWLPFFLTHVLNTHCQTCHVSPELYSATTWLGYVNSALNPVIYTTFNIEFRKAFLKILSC

Mus musculus [11] = experiment: Neuroprotective activity in Wild type C57B/6 mouse model of middle cerebral artery occlusion assessed as reduction in cortical infract volume at […] administered for 3 days; format: functional, organism-based; settings: time 3.0 day
Mus musculus [12] = experiment: Improvement in learning and memory in C57B/6 mouse model of middle cerebral artery occlusion at 3 mg/kg measured after 4 weeks post stroke by NORT; format: functional, organism-based
How it was run: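 Middle-aged C57B/6 mice (both sexes) underwent MCAO and received a 3-day subcutaneous minipump infusion from reperfusion (vehicle PBS). NORT was run 4 weeks post-stroke: 1 h acclimatisation, 10 min habituation, 10 min trial with two identical objects, then a test 24 h later with one novel object. Discrimination index = (TN − TF)/(TN + TF). One-way ANOVA with Tukey; n = 5–11/group.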

Mus musculus [13] = experiment: Neuroprotective activity in Wild type C57B/6 mouse model of middle cerebral artery occlusion assessed as reduction in tissue atrophy at […] administered for 3 days measured after 35 days by CV staining based assay; format: functional, organism-based; settings: time 3.0 day
[14] = Effect on locomotor activity in C57B/6 mouse model of middle cerebral artery occlusion at 1.5 to 3 mg/kg/day measured over 4 weeks after stroke by open field test; format: toxicity, organism-based; settings: in vivo, 672 h, dose 1.5-3 mg/kg/day
How it was run: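 C57B/6 mice underwent MCAO and received a subcutaneous Alzet minipump (vehicle 1× PBS) at reperfusion, delivering compound for 3 days. Open-field test: 10 min exploration of a 16″ acrylic box at several time points; total beam breaks recorded. Mean ± S.D.; n = 8–15/group, both sexes.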

P2X purinoceptor 4 [15] = target: T6, P2X purinoceptor 4 (Rattus norvegicus, UniProt P51577); experiment: Antagonist activity at rat P2X4R expressed in HEK293 cells preincubated for 2 mins followed by ATP addition and measured after 4 mins; format: cell-based
T6 sequence (P51577 whole entry): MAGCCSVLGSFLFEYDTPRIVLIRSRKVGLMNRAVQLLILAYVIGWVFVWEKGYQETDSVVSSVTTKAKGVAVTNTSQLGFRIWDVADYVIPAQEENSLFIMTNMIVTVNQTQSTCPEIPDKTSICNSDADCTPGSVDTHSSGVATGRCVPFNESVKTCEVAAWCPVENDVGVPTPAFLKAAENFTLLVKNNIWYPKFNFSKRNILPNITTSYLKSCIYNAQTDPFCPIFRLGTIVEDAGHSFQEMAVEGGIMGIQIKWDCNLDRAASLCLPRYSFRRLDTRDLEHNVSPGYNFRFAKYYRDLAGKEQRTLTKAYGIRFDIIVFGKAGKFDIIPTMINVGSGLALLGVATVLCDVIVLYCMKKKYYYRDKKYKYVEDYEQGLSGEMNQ

Mus musculus [16] = experiment: Neuroprotective activity in Wild type C57B/6 mouse model of middle cerebral artery occlusion assessed as reduction in hemispheric infract size at 5 mg/kg/day administered for 3 days; format: functional, organism-based; settings: time 3.0 day; how it was run: as §3

SMILES	Activity [1]	Activity [2]	Activity [3]	Activity [4]	also measured
NCc1ccc2ccc3c(c2c1)NC(=O)CC(=O)N3c1cccc(-c2noc(=S)[nH]2)c1	9%	0%	8%	9%	
O=C1CC(=O)N(c2cccc(-c3noc(=S)[nH]3)c2)c2cc(-c3ccccc3)c3ccccc3c2N1	11%	10%	14%		IC50 (P2X purinoceptor 4 [5]): 20.7 µM
Cc1cc(-c2noc(=S)[nH]2)cc(N2C(=O)CC(=O)Nc3c2ccc2ccccc32)c1	12%	5%	16%		
O=C1CC(=O)N(c2cccc(-c3noc(=S)[nH]3)c2)c2cc(C#Cc3ccccc3)c3ccccc3c2N1	7%	5%	14%	-4%	
CCc1cc2c(c3ccccc13)NC(=O)CC(=O)N2c1cccc(-c2noc(=S)[nH]2)c1	6%	10%	6%		
[N-]=[N+]=NCc1ccc2c3c(ccc2c1)N(c1cccc(-c2noc(=S)[nH]2)c1)C(=O)CC(=O)N3	0%	2%	-5%		IC50 (P2X purinoceptor 4 [5]): 21.3 µM
[N-]=[N+]=NCc1ccc2c(Br)cc3c(c2c1)NC(=O)CC(=O)N3c1cccc(-c2noc(=S)[nH]2)c1	15%	-4%	-13%	8%	
CCN(CC)CC.O=C1CC(=O)N(c2ccnc(-c3noc(=S)[nH]3)c2)c2ccc3ccccc3c2N1					inhibition (MDM [6]): Active; Ki [7]: 0.006 µM; inhibition (MDM [8]): Dde; Activity (Mus musculus [9]): Active; Activity (Mus musculus [10]): Active; Ki (D(3) dopamine receptor): 0.00077 µM; Activity (Mus musculus [11]): Active; Activity (Mus musculus [12]): Active; Activity (Mus musculus [13]): Active; Activity [14]: Non-Toxic
O=C1CC(=O)N(c2cc(-c3noc(=S)[nH]3)ccn2)c2ccc3ccccc3c2N1	18%	-6%	18%		
O=C1CN=C(c2cccc(Br)c2)c2oc3ccccc3c2N1					IC50 (P2X purinoceptor 4 [15]): 0.75 µM
CCCCC#Cc1cc2c(c3ccccc13)NC(=O)CC(=O)N2c1cccc(-c2noc(=S)[nH]2)c1	18%	1%	16%	15%	
O=C1CC(=O)N(c2cncc(-c3noc(=S)[nH]3)c2)c2ccc3ccccc3c2N1	6%	25%	15%		
Cc1ccc2c3c(ccc2c1)N(c1cccc(-c2noc(=S)[nH]2)c1)C(=O)CC(=O)N3					Activity (Mus musculus [16]): Active
O=C1CC(=O)N(c2cccc(-c3noc(=S)[nH]3)n2)c2ccc3ccccc3c2N1	17%	15%	31%		
O=C1CC(=O)N(c2cccc(-c3noc(=S)[nH]3)c2)c2cc(C#Cc3cccnc3)c3ccccc3c2N1	9%	13%	9%	34%	
CC(=O)NCc1ccc2ccc3c(c2c1)NC(=O)CC(=O)N3c1cccc(-c2noc(=S)[nH]2)c1	9%	-5%	26%	16%	
Cc1ccc2c(Br)cc3c(c2c1)NC(=O)CC(=O)N3c1cccc(-c2noc(=S)[nH]2)c1	17%	-5%	-2%		IC50 (P2X purinoceptor 4 [5]): 11.8 µM
[N-]=[N+]=NCc1ccc2ccc3c(c2c1)NC(=O)CC(=O)N3c1cccc(-c2noc(=S)[nH]2)c1	13%	4%	8%	6%	
